Reference: PMC9184248 (Journal of Pesticide Science, 2022)

Assays:
Assay in all cases: two-electrode voltage clamp, Xenopus oocytes
Type in all cases: cell-based
[1] = target: T1, LsRDLR (Laodelphax striatellus RDL GABA receptor) (Laodelphax striatellus, UniProt Q0ECT5, F128Y/Y91F)
T1 sequence (Q0ECT5 23-487 Y91F/F128Y): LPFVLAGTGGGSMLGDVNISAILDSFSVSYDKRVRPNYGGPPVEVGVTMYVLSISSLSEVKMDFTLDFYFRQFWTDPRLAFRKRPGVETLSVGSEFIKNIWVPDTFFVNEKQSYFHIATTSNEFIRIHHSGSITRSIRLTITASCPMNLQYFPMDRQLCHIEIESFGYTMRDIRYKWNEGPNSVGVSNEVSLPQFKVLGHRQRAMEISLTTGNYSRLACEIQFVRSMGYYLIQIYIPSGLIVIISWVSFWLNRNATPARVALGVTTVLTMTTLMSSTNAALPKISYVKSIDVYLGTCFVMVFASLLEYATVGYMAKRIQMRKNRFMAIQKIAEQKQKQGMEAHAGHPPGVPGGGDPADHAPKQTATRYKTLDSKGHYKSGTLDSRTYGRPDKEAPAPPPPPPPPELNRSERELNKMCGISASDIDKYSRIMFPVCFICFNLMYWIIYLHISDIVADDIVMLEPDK
Procedure, shortened: (§1)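 WT or site-directed mutant LsRDL cRNA (5 ng) injected into defolliculated Xenopus oocytes, which were then held 48 hr at 16°C in SOS (pH 7.6). Clamped at −80 mV, perfused with SOS at 18–20°C. GABA applied for 3 sec at 30–60 sec intervals. EC50 from a four-parameter variable-slope logistic fit; ≥6 oocytes from ≥2 frogs; mean±S.D.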

[2] = target: T2, LsRDLR (Laodelphax striatellus RDL GABA receptor) (Laodelphax striatellus, UniProt Q0ECT5, F128Y/F95S)
T2 sequence (Q0ECT5 23-487 F95S/F128Y): T1 sequence (Q0ECT5 23-487 Y91F/F128Y)
Procedure, shortened: as §1

[3] = target: T3, LsRDLR (Laodelphax striatellus RDL GABA receptor) (Laodelphax striatellus, UniProt Q0ECT5)
T3 sequence (Q0ECT5 23-487): T1 sequence (Q0ECT5 23-487 Y91F/F128Y)
Procedure, shortened: as §1

[4] = target: T4, LsRDLR (Laodelphax striatellus RDL GABA receptor) (Laodelphax striatellus, UniProt Q0ECT5, F95S/Y91F)
T4 sequence (Q0ECT5 23-487 Y91F/F95S): T1 sequence (Q0ECT5 23-487 Y91F/F128Y)
Procedure, shortened: as §1

[5] = target: T5, LsRDLR (Laodelphax striatellus RDL GABA receptor) (Laodelphax striatellus, UniProt Q0ECT5, Y91F)
T5 sequence (Q0ECT5 23-487 Y91F): T1 sequence (Q0ECT5 23-487 Y91F/F128Y)
Procedure, shortened: as §1

[6] = target: T6, LsRDLR (Laodelphax striatellus RDL GABA receptor) (Laodelphax striatellus, UniProt Q0ECT5, F95S)
T6 sequence (Q0ECT5 23-487 F95S): T1 sequence (Q0ECT5 23-487 Y91F/F128Y)
Procedure, shortened: as §1

[7] = target: T7, LsRDLR (Laodelphax striatellus RDL GABA receptor) (Laodelphax striatellus, UniProt Q0ECT5, F128Y/F95S/Y91F)
T7 sequence (Q0ECT5 23-487 Y91F/F95S/F128Y): T1 sequence (Q0ECT5 23-487 Y91F/F128Y)
Procedure, shortened: as §1

[8] = target: T8, LsRDLR (Laodelphax striatellus RDL GABA receptor) (Laodelphax striatellus, UniProt Q0ECT5, F128Y)
T8 sequence (Q0ECT5 23-487 F128Y): T1 sequence (Q0ECT5 23-487 Y91F/F128Y)
Procedure, shortened: as §1

[9] = target: T3, LsRDLR (Laodelphax striatellus RDL GABA receptor); conditions: read-out: % of control GABA response remaining at 30 μM gabazine

Row | remaining activity at 30 µM [9] [%] | Structure (SMILES) | EC50 [1] [µM] | EC50 [2] [µM] | EC50 [3] [µM] | EC50 [4] [µM] | EC50 [5] [µM] | EC50 [6] [µM] | EC50 [7] [µM] | EC50 [8] [µM]
1 |  | NCCCC(=O)O [GABA] | 37.3 ± 11.8 | 25.6 ± 11.9 | 6.83 ± 3.74 | 63.2 ± 23.8 | 131 ± 45 | 4.08 ± 1.31 | 15.4 ± 3.7 | 43.7 ± 10.2
2 | 77.8 ± 8 | COc1ccc(-c2ccc(=N)n(CCCC(=O)O)n2)cc1 [gabazine, 2-(3-carboxypropyl)-6-(4-methoxyphenyl)-2,3-dihydropyridazin-3-iminium bromide] |  |  |  |  |  |  |  | 
